The source of these data is article PMC11182071 (Journal of Enzyme Inhibition and Medicinal Chemistry, 2024).

The test system of one series is α-glucosidase. Put plainly: α-Glucosidase inhibition assay. The series is classed as biochemical, yeast. As to conditions: for α-glucosidase inhibition (% at 50 μM): mean ± SD, n=3.
The target in series [1] is T1, PTP1B (Homo sapiens, UniProt P18031).
T1 sequence (P18031 1-435): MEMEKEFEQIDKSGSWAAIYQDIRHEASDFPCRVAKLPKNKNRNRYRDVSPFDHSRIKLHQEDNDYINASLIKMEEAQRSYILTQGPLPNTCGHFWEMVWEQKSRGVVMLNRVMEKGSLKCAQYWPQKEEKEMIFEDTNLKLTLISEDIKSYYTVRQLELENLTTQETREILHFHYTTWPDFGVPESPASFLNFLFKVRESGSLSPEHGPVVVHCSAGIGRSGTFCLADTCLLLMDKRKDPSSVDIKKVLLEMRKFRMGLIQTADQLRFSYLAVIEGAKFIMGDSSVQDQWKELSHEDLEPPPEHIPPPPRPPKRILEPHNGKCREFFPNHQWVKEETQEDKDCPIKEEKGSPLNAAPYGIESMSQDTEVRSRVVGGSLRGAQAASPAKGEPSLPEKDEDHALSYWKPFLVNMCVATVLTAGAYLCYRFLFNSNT
The series can be described thus: Protein tyrosine phosphatase 1B inhibition assay. Type of series: biochemical. As to conditions: for inhibition at 50 µM: read-out: PTP1B inhibition (% at 50 μM).

Another series addresses T2, α-amylase (Sus scrofa, UniProt P00690).
T2 sequence (P00690 16-511): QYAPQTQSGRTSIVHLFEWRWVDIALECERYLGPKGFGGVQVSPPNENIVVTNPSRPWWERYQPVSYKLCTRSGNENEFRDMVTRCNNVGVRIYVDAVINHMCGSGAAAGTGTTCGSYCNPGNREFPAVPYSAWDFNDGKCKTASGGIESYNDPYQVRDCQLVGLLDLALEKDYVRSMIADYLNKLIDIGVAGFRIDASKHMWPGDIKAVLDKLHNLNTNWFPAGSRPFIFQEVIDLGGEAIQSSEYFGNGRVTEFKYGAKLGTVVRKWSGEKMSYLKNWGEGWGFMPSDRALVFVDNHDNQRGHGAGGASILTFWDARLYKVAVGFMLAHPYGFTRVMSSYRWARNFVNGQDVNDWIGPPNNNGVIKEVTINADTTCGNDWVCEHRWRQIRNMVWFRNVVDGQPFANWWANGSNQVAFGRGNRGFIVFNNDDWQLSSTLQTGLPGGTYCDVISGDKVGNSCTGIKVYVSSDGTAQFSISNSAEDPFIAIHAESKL
The series can be described thus: α-amylase inhibition assay. The series is classed as biochemical, porcine. The settings on record: read-out: α-amylase inhibition (% at 250 μM).

A short description of a further series: Solubility observations. The series is classed as physicochemical. As to conditions: medium not stated.
The subject of series [2] is insulin-resistant HepG2 cells. The series can be described thus: In vitro glucose consumption assay in insulin-resistant HepG2 cells. The series is classed as cell-based, human. The settings on record: 24 h treatment; vs model group. A digest of the protocol:
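HepG2 seeded in 6-well plates at 1 × 10^5 cells/well for 24 h. Serum-starved 2 h, then made insulin-resistant with 1 × 10−6 mol/l insulin for 48 h at 37 °C, 5% CO2. Groups: control, model, low/middle/high dose of free or liposomal test compound (top 100 μg/mL), blank liposome. After 24 h treatment, medium glucose measured by glucose oxidase kit; consumption = blank-well minus sample-well glucose. Mean ± SD, n = 3.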

For series [3], the target named is T1, PTP1B. Put plainly: PTP1B inhibition kinetic assay. Type of series: biochemical. A digest of the protocol: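 PTP1B at 100 nM reacted with p-nitrophenyl phosphate at 1, 2, 5 and 10 mM and test compound at 0, 0.5, 1.0 and 5.0 μM. Absorbance read every 3 min. Velocity taken from the time–Δabs plot. Inhibition mode from Lineweaver-Burk double-reciprocal plots; Ki from Dixon plots. Triplicate.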

For the compound `C[C@H]1O[C@H](O[C@H]2[C@H](O)[C@@H](O)[C@@H](O[C@H]3[C@H](O)[C@@H](O)C(O)O[C@@H]3CO)O[C@@H]2CO)[C@H](O)[C@@H](O)[C@@H]1N[C@H]1C=C(CO)[C@@H](O)[C@H](O)[C@H]1O` (stereo partly drawn) [Acarbose, reference compound], the “α-glucosidase inhibition (% at 50 μM)” value with α-glucosidase came to 96.51 ± 0.02%.

For the compound `CC(C)=C1CC=C([C@H]2CC[C@]3(C)[C@@H]2CC[C@@H]2C4=C(CC[C@]23C)C(C)(C)[C@@H]2CC[C@H]4O2)C1=O` [Compound 4, gypensapogenin A], in the series with α-glucosidase, the “α-glucosidase inhibition (% at 50 μM)” value stood at 25.80 ± 0.71%. On PTP1B [1], the inhibition at 50 µM stood at 65.9 ± 1.69%. Also, the inhibition at 250 µM on α-amylase worked out at 31.81 ± 0.02%.

`CC(C)=C1CC([C@H]2CC[C@]3(C)[C@@H]2CC[C@@H]2C4=C(CC[C@]23C)C(C)(C)[C@@H]2CC[C@H]4O2)=CC1=O` [Compound 5, gypensapogenin B]: the “α-glucosidase inhibition (% at 50 μM)” value with α-glucosidase was 25.55 ± 1.75%. Moreover, on PTP1B [1], the inhibition at 50 µM amounted to 67.1 ± 1.33%.

Consider `CC(C)=C1CC=C([C@H]2CC[C@]3(C)[C@@H]2CC[C@@H]2[C@@]4(C)CC[C@H](O)C(C)(C)[C@@H]4CC[C@]23C)C1=O` [Compound 6, gypensapogenin C], for which, in the series with α-glucosidase, the “α-glucosidase inhibition (% at 50 μM)” value is listed as 24.64 ± 0.65%. Besides, the inhibition at 50 µM at PTP1B [1] amounted to 78.9 ± 0.87%.

`CC(C)=C[C@H]1C=C([C@H]2CC[C@]3(C)[C@@H]2CC[C@@H]2[C@@]4(C)CC[C@H](O)C(C)(C)[C@@H]4CC[C@]23C)C(=O)O1` [Compound 7, gypensapogenin D]: the Solubility entry in the series “Solubility observations” is listed as “poorly solubility”. In addition, the “α-glucosidase inhibition (% at 50 μM)” value with α-glucosidase is on record as 61.94 ± 1.54%. In addition, at α-glucosidase (read-out: α-glucosidase IC50, mean ± SD of three replications), the IC50 is 27.15 ± 0.17 µM. Besides, at PTP1B [1], the IC50 amounted to 8.17 ± 0.63 µM and the inhibition at 50 µM was 83.49 ± 0.62%. Besides, the “Glucose consumption in insulin-resistant HepG2 cells” value in series [2] is on record as “did not improve the reduction of glucose consumption”. Also, the Ki at PTP1B [3] stood at 4.29 µM. In addition, at PTP1B [3] (Lineweaver-Burk double reciprocal plot), the “Inhibition type against PTP1B (Lineweaver-Burk plot)” value was “competitive inhibitors”. Further, the inhibition at 250 µM at α-amylase turned out to be 11.6 ± 1.24%.

In the case of `[Na+].[Na+].[Na+].[O]=[V]([O-])([O-])[O-]` [Na3VO4, reference compound], at PTP1B [1] (50 μM, mean ± SD, n=3), the “PTP1B inhibition (% at 50 μM)” value was determined as 98.07 ± 0.51%.

In general, inhibition refers to the share of the control response that was lost under treatment. What is called IC50 is the point on the concentration scale where inhibition reaches its midpoint. Broadly, the Ki is the equilibrium dissociation constant of an inhibitor or competing ligand from its target. The low end stands for a stronger hold on the target, the high end for a looser hold on the target.
